In brackets after ≈: the same amount, converted by molar mass.
Assays:
Type in all cases: functional
[1] = system: Staphylococcus aureus; experiment: Growth inhibition of Staphylococcus aureus NCIM 2010 at 30 ug/ml measured after 12 hrs relative to control; details: NCIM 2010, 12 h, read-out: GI
Method in brief: (§1)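 Bacteria grown in LB at 37 °C and 180 rpm to OD 1. Compounds added to wells, then 0.1% inoculum of 1 OD culture (620 nm). Growth read as OD at 620 nm after 8 h for gram-negative and after 12 h for gram-positive strains.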

[2] = system: Bacillus subtilis; experiment: Growth inhibition of Bacillus subtilis NCIM 2079 at 30 ug/ml measured after 12 hrs relative to control; details: NCIM 2079, 12 h, read-out: GI; method in brief: as §1
[3] = system: Staphylococcus aureus; experiment: Growth inhibition of Staphylococcus aureus NCIM 2010 at 10 ug/ml measured after 12 hrs relative to control; details: NCIM 2010, 12 h, read-out: GI; method in brief: as §1
[4] = system: Staphylococcus aureus; experiment: Growth inhibition of Staphylococcus aureus NCIM 2010 at 3 ug/ml measured after 12 hrs relative to control; details: NCIM 2010, 12 h, read-out: GI; method in brief: as §1
[5] = system: Bacillus subtilis; experiment: Growth inhibition of Bacillus subtilis NCIM 2079 at 10 ug/ml measured after 12 hrs relative to control; details: NCIM 2079, 12 h, read-out: GI; method in brief: as §1
[6] = system: Bacillus subtilis; experiment: Growth inhibition of Bacillus subtilis NCIM 2079 at 3 ug/ml measured after 12 hrs relative to control; details: NCIM 2079, 12 h, read-out: GI; method in brief: as §1
[7] = system: Escherichia coli; experiment: Growth inhibition of Escherichia coli NCIM 2688 at 30 ug/ml measured after 8 hrs relative to control; details: NCIM 2688, 8 h, read-out: GI; method in brief: as §1
[8] = system: Escherichia coli; experiment: Growth inhibition of Escherichia coli NCIM 2688 at 10 ug/ml measured after 8 hrs relative to control; details: NCIM 2688, 8 h, read-out: GI; method in brief: as §1
[9] = system: Escherichia coli; experiment: Growth inhibition of Escherichia coli NCIM 2688 at 3 ug/ml measured after 8 hrs relative to control; details: NCIM 2688, 8 h, read-out: GI; method in brief: as §1
[10] = system: Pseudomonas fluorescens; experiment: Growth inhibition of Pseudomonas fluorescens NCIM 2036 at 30 ug/ml measured after 8 hrs relative to control; details: NCIM 2036, 8 h, read-out: GI; method in brief: as §1
[11] = system: Pseudomonas fluorescens; experiment: Growth inhibition of Pseudomonas fluorescens NCIM 2036 at 10 ug/ml measured after 8 hrs relative to control; details: NCIM 2036, 8 h, read-out: GI; method in brief: as §1
[12] = system: Pseudomonas fluorescens; experiment: Growth inhibition of Pseudomonas fluorescens NCIM 2036 at 3 ug/ml measured after 8 hrs relative to control; details: NCIM 2036, 8 h, read-out: GI; method in brief: as §1
[13] = system: Escherichia coli; experiment: Antibacterial activity against Escherichia coli NCIM 2688 measured after 8 hrs; details: NCIM 2688, 8 h; method in brief: as §1
[14] = system: Pseudomonas fluorescens; experiment: Antibacterial activity against Pseudomonas fluorescens NCIM 2036 measured after 8 hrs; details: NCIM 2036, 8 h; method in brief: as §1
[15] = system: Staphylococcus aureus; experiment: Antibacterial activity against of Staphylococcus aureus NCIM 2010 measured after 12 hrs; details: NCIM 2010, 12 h; method in brief: as §1
[16] = system: Bacillus subtilis; experiment: Antibacterial activity against Bacillus subtilis NCIM 2079 measured after 12 hrs; details: NCIM 2079, 12 h; method in brief: as §1
[17] = system: Mycobacterium tuberculosis; experiment: Growth inhibition of Mycobacterium bovis BCG ATCC 35743 at dormant stage at 30 ug/ml measured after 12 days by nitrate reductase dye based two fold dilution method relative to control; details: BCG str. ATCC 35743, 288 h, read-out: GI
Method in brief: (§2)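 M. bovis BCG was grown in Dubos medium and assayed in Mycobacterium pheli minimal medium (pH 6.6), with compounds from DMSO stocks. Incubation lasted 8 days for active and 12 days for dormant cultures. Viability was read by nitrate reductase at 540 nm against cell-free blanks, with vehicle set as 100% growth. Primary screen was at 30, 10 and 3 µg/ml, in triplicate, mean ± SD. MIC was taken from dose-response curves.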

[18] = system: Mycobacterium tuberculosis; experiment: Growth inhibition of Mycobacterium bovis BCG ATCC 35743 at dormant stage at 10 ug/ml measured after 12 days by nitrate reductase dye based two fold dilution method relative to control; details: BCG str. ATCC 35743, 288 h, read-out: GI; method in brief: as §2
[19] = system: Mycobacterium tuberculosis; experiment: Growth inhibition of Mycobacterium bovis BCG ATCC 35743 at dormant stage at 3 ug/ml measured after 12 days by nitrate reductase dye based two fold dilution method relative to control; details: BCG str. ATCC 35743, 288 h, read-out: GI; method in brief: as §2
[20] = system: Mycobacterium tuberculosis; experiment: Growth inhibition of Mycobacterium bovis BCG ATCC 35743 at active stage measured after 8 days by nitrate reductase dye based two fold dilution method; details: BCG str. ATCC 35743, 192 h; method in brief: as §2
[21] = system: Mycobacterium tuberculosis; experiment: Growth inhibition of Mycobacterium tuberculosis H37Ra ATCC 25177 at dormant stage measured after 12 days by XTT dye based two fold dilution method; details: H37Ra ATCC 25177, 288 h
Method in brief: (§3)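 MTB H37Ra was grown in Dubos medium, then exposed in Mycobacterium pheli minimal medium (pH 6.6) to compounds dissolved in DMSO. The assay ended on day 8 (active) or day 12 (dormant). Viable cells were measured by XTT reduction menadione assay at 470 nm, blank-corrected, relative to vehicle control. Triplicates were expressed as mean ± SD. MIC came from dose-response curves.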

[22] = system: Mycobacterium tuberculosis; experiment: Growth inhibition of Mycobacterium bovis BCG ATCC 35743 at dormant stage measured after 12 days by nitrate reductase dye based two fold dilution method; details: BCG str. ATCC 35743, 288 h; method in brief: as §2
[23] = system: Mycobacterium tuberculosis; experiment: Growth inhibition of Mycobacterium tuberculosis H37Ra ATCC 25177 at active stage measured after 8 days by XTT dye based two fold dilution method; details: H37Ra ATCC 25177, 192 h; method in brief: as §3
[24] = system: Candida albicans; experiment: Antifungal activity against Candida albicans NCIM 3471 by standard agar method
Method in brief: (§4)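 MICs determined by standard agar method; DMSO as solvent control.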

[25] = system: Aspergillus flavus; experiment: Antifungal activity against Aspergillus flavus NCIM 539 by standard agar method; method in brief: as §4
[26] = system: Aspergillus niger; experiment: Antifungal activity against Aspergillus niger NCIM 1196 by standard agar method; method in brief: as §4
[27] = Antifungal activity against Cryptococcus neoformans NCIM 576 by standard agar method; method in brief: as §4
[28] = Antifungal activity against Fusarium oxysporum NCIM 1332 by standard agar method; method in brief: as §4

Compound | inhibition of growth at 30 µg/mL [1] [%] | inhibition of growth at 30 µg/mL [2] [%] | inhibition of growth at 10 µg/mL [3] [%] | inhibition of growth at 3 µg/mL [4] [%] | inhibition of growth at 10 µg/mL [5] [%] | inhibition of growth at 3 µg/mL [6] [%] | inhibition of growth at 30 µg/mL [7] [%] | inhibition of growth at 10 µg/mL [8] [%] | inhibition of growth at 3 µg/mL [9] [%] | inhibition of growth at 30 µg/mL [10] [%] | inhibition of growth at 10 µg/mL [11] [%] | inhibition of growth at 3 µg/mL [12] [%] | MIC [13] [µg/mL] | MIC [14] [µg/mL] | MIC [15] [µg/mL] | MIC [16] [µg/mL] | inhibition of growth at 30 µg/mL [17] [%] | inhibition of growth at 10 µg/mL [18] [%] | inhibition of growth at 3 µg/mL [19] [%] | IC50 [20] [µg/mL] | further results
COc1ccc2cc(/C=C3\SC(=S)N(CCC(=O)O)C3=O)c(Cl)nc2c1 | -17.3 | 0.458 | -12.1 | -13 | -0.582 | -3.95 | 6.84 | 13.7 | 2.29 | -33.9 | -3.31 | -62.2 | > 30 | > 30 | > 30 | > 30 | 11.3 | 16.9 | 14.1 | > 30 | IC90 [20]: > 30 µg/mL; IC50 [21]: > 30 µg/mL; IC90 [21]: > 30 µg/mL; IC50 [22]: > 30 µg/mL; IC90 [22]: > 30 µg/mL; IC50 [23]: > 30 µg/mL; IC90 [23]: > 30 µg/mL; MIC [24]: 150 µg/mL (≈ 367 µM); MIC [25]: 100 µg/mL (≈ 245 µM); MIC [26]: 200 µg/mL (≈ 489 µM); MIC [27]: 150 µg/mL (≈ 367 µM)
NC[C@H]1O[C@H](O[C@H]2[C@H](O)[C@@H](O[C@H]3O[C@H](CO)[C@@H](O)[C@H](N)[C@H]3O)[C@H](N)C[C@@H]2N)[C@H](O)[C@@H](O)[C@@H]1O [KANAMYCIN] |  |  |  |  |  |  |  |  |  |  |  |  | 0.67 (≈ 1.38 µM) | 0.012 (≈ 0.0248 µM) | 16 (≈ 33 µM) | 0.25 (≈ 0.516 µM) |  |  |  |  | 
CC1(C)S[C@@H]2[C@H](NC(=O)[C@H](N)c3ccccc3)C(=O)N2[C@H]1C(=O)O [AMPICILLIN] |  |  |  |  |  |  |  |  |  |  |  |  | 0.41 (≈ 1.17 µM) | 2.83 (≈ 8.1 µM) | 0.12 (≈ 0.343 µM) | 5.89 (≈ 16.9 µM) |  |  |  |  | 
O=C(O)CCN1C(=O)/C(=C/c2cc3cc(Cl)ccc3nc2Cl)SC1=S | -65.7 | 0.333 | -36.7 | -7.27 | -1.12 | 1.91 | 37.3 | 27.1 | 20.6 | -10 | 6.58 | 3.17 | > 30 | > 30 | > 30 | > 30 | 56.5 | 25.7 | 13.7 | > 30 | IC90 [20]: > 30 µg/mL; IC50 [21]: > 30 µg/mL; IC90 [21]: > 30 µg/mL; IC50 [22]: > 30 µg/mL; IC90 [22]: > 30 µg/mL; IC50 [23]: > 30 µg/mL; IC90 [23]: > 30 µg/mL; MIC [24]: 200 µg/mL (≈ 484 µM); MIC [25]: 100 µg/mL (≈ 242 µM); MIC [26]: 200 µg/mL (≈ 484 µM); MIC [27]: 150 µg/mL (≈ 363 µM)
O=C(O)CN1C(=O)/C(=C/c2cc3ccccc3nc2Cl)SC1=S | -7.84 | -22.6 | -8.62 | -17.2 | -24.5 | -12 | -12.1 | -8.37 | -10.4 | 13.8 | -75.5 | -16.1 | > 30 | > 30 | > 30 | > 30 | 34.2 | 32.9 | 23.5 | > 30 | MIC [28]: 125 µg/mL (≈ 343 µM); IC90 [20]: > 30 µg/mL; IC50 [21]: > 30 µg/mL; IC90 [21]: > 30 µg/mL; IC50 [22]: > 30 µg/mL; IC90 [22]: > 30 µg/mL; IC50 [23]: > 30 µg/mL; IC90 [23]: > 30 µg/mL; MIC [24]: 125 µg/mL (≈ 343 µM); MIC [26]: 100 µg/mL (≈ 274 µM); MIC [27]: 100 µg/mL (≈ 274 µM)

From ChEMBL document CHEMBL3877264, “Quinolidene-rhodanine conjugates: Facile synthesis and biological evaluation” (Eur J Med Chem, 2017)
